Where a SMILES comes first, the peptide text is derived from it. [ ]: non-standard residue; d: D form. ξ: configuration not given here. Bip = N[C@@H](Cc1ccc(-c2ccccc2)cc1)C(=O)O; ξBip = NC(Cc1ccc(-c2ccccc2)cc1)C(=O)O; ξDip = NC(C(=O)O)C(c1ccccc1)c1ccccc1
What was measured:
SU-DHL-1 = experiment: Cytotoxicity against human SU-DHL-1 cells assessed as inhibition of cell proliferation incubated for 4 hrs by MTS assay; format: functional, cell-based; settings: SU-DHL-1, 4 h
Procedure, shortened: (§1)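 Cells grown in RPMI-1640 with 2 mM L-glutamine and 10% FBS, plated, then held 24 h at 37 °C. Adherent lines washed once in FBS-free medium. Cells exposed 4 h at 37 °C, 5% CO2 in FBS-free medium to 10 concentrations (1/4 steps, 400 μM top). 1% Triton X-100 served as positive control. MTS/PMS added for 2 h, then OD 490 nm read. IC50 from semilog curves; three independent experiments, quadruplicate wells.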

NAMALVA = experiment: Cytotoxicity against human NAMALVA cells assessed as inhibition of cell proliferation incubated for 4 hrs by MTS assay; format: functional, cell-based; procedure, shortened: as §1
[1] = Cytotoxicity against mouse AT84 cells assessed as inhibition of cell proliferation incubated for 4 hrs by MTT assay; format: functional, cell-based; settings: AT84, 4 h
MCF7 [2] = experiment: Cytotoxicity against human MCF7 cells assessed as inhibition of cell proliferation incubated for 4 hrs by MTS assay; format: functional, cell-based; settings: MCF7, 4 h; procedure, shortened: as §1
MCF7 [3] = experiment: Cytotoxicity against human MCF7 cells transfected with MDR1 assessed as inhibition of cell proliferation incubated for 4 hrs by MTS assay; format: functional, cell-based; settings: MCF7, 4 h; procedure, shortened: as §1
IGROV-1 = experiment: Cytotoxicity against human IGROV-1 cells assessed as inhibition of cell proliferation incubated for 4 hrs by MTS assay; format: functional, cell-based; settings: IGROV-1, 4 h; procedure, shortened: as §1
Daudi = experiment: Cytotoxicity against human Daudi cells assessed as inhibition of cell proliferation incubated for 4 hrs by MTS assay; format: functional, cell-based; procedure, shortened: as §1
CEM-VLB = experiment: Cytotoxicity against human CCRF-CEM/VLB cells assessed as inhibition of cell proliferation incubated for 4 hrs by MTS assay; format: functional, cell-based; procedure, shortened: as §1
HCT-116 = experiment: Cytotoxicity against human HCT-116 cells assessed as inhibition of cell proliferation incubated for 4 hrs by MTS assay; format: functional, cell-based; settings: HCT-116, 4 h; procedure, shortened: as §1
HCT-15 = experiment: Cytotoxicity against human HCT-15 cells assessed as inhibition of cell proliferation incubated for 4 hrs by MTS assay; format: functional, cell-based; settings: HCT-15, 4 h; procedure, shortened: as §1
[4] = Cytotoxicity against human HUVEC-C cells assessed as inhibition of cell proliferation incubated for 4 hrs by MTS assay; format: toxicity, cell-based; procedure, shortened: as §1
786-0 = experiment: Cytotoxicity against human 786-0 cells assessed as inhibition of cell proliferation incubated for 4 hrs by MTS assay; format: functional, cell-based; settings: 786-0, 4 h; procedure, shortened: as §1
OVCAR-3 = experiment: Cytotoxicity against human OVCAR-3 cells assessed as inhibition of cell proliferation incubated for 4 hrs by MTS assay; format: functional, cell-based; settings: OVCAR-3, 4 h; procedure, shortened: as §1
BXPC-3 = experiment: Cytotoxicity against human BXPC-3 cells assessed as inhibition of cell proliferation incubated for 4 hrs by MTS assay; format: functional, cell-based; settings: BXPC-3, 4 h; procedure, shortened: as §1
DU-145 = experiment: Cytotoxicity against human DU-145 cells assessed as inhibition of cell proliferation incubated for 4 hrs by MTS assay; format: functional, cell-based; settings: DU-145, 4 h; procedure, shortened: as §1
A-431 = experiment: Cytotoxicity against human A-431 cells assessed as inhibition of cell proliferation incubated for 4 hrs by MTS assay; format: functional, cell-based; settings: A-431, 4 h; procedure, shortened: as §1
[5] = Stability in pooled and cryopreserved human hepatocytes assessed as intrinsic clearance measured per 10^6 cells at 1 uM measured for 90 mins by LC-MS/MS analysis; format: ADME, cell-based, Hepatocyte; settings: read-out: CLH
Procedure, shortened: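 Pooled cryopreserved hepatocytes at 0.5 million cells/mL, incubated at about 37 °C with 1 μM initial peptide. Supernatant after centrifugation analysed by LC–MS/MS (MRM) using a D-Trp7,9,10-substance P internal standard. Peak height was referenced to time zero, and t1/2 = −0.693/slope of ln concentration vs time. Clint = 0.693/t1/2 × Vinc per million cells. Testosterone, midazolam and 4-methylumbelliferone were the positive controls. Duplicates; mean of two experiments.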

[6] = Stability in pooled and cryopreserved human hepatocytes assessed as half life at 1 uM measured for 90 mins by LC-MS/MS analysis; format: ADME, cell-based, Hepatocyte
Procedure, shortened: (§2)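 Pooled cryopreserved rat or human hepatocytes, 0.5 million cells/mL, ~37 °C, peptide at 1 μM initial. Supernatants analysed by LC–MS/MS with peak height referenced to time zero. t1/2 = −0.693/slope of ln concentration vs time. Duplicate experiments. Testosterone, midazolam and 4-methylumbelliferone served as metabolic-competence controls.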

[7] = Stability in pooled and cryopreserved rat hepatocytes assessed as half life at 1 uM measured for 90 mins by LC-MS/MS analysis; format: ADME, cell-based, Hepatocyte; procedure, shortened: as §2
[8] = Drug uptake in rat Red blood cells at 60 mins by LC-MS/MS analysis; format: ADME, cell-based; settings: erythrocyte, 1 h
Procedure, shortened: (§3)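 Pooled fresh whole blood (≥3 male and 3 female human, beagle dog or rat donors) spiked to 200 ng/mL. Incubated ~37 °C on rotary mixer over 0–120 min. Hematocrit determined. Blood and plasma analysed by LC–MS/MS. Blood/plasma ratio = Cb/C. Cell association = {[C(1 − H)]/Cb} × 100. Values at 60 min, mean of two independent measurements.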

[9] = Drug uptake in Beagle dog Red blood cells at 60 mins by LC-MS/MS analysis; format: ADME, cell-based, Canis lupus familiaris; settings: erythrocyte, 1 h; procedure, shortened: as §3
Cytochrome P450 1A2 [10] = target: T1, Cytochrome P450 1A2 (Homo sapiens, UniProt P05177); experiment: Inhibition of CYP1A2 in human liver microsomes using as phenacetin substrate assessed as reduction in O-deethylation of phenacetin incubated for 5 mins in presence of beta-NADPH by LC-MS/MS analysis; format: ADME, Microsome
T1 sequence (P05177 whole entry, canonical isoform): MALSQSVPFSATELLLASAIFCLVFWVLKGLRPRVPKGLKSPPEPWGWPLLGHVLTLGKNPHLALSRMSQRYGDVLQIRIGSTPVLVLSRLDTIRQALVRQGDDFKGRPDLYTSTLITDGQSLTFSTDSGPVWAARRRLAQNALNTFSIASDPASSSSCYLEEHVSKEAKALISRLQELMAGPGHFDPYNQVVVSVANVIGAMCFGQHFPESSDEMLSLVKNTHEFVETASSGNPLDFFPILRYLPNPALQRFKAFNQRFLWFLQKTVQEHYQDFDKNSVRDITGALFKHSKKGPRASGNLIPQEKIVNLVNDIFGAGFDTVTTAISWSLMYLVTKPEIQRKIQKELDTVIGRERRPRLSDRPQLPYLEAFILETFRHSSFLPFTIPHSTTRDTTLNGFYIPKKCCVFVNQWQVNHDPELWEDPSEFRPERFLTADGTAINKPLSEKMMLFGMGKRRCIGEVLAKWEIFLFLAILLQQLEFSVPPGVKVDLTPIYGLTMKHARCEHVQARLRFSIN
Procedure, shortened: (§4)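 Pooled human liver microsomes (50 donors) in 100 mM phosphate, pH 7.4, with 2 mM β-NADPH. Protein 0.1 mg/mL (2A6, 2C8, 2C9, 2E1, 3A4) or 0.3 mg/mL (1A2, 2B6, 2C19, 2D6). Test article 0–100 μM final, preincubated ~37 °C 5 or 30 min before isoform-selective substrate. Quenched in methanol with internal standard. Metabolite measured by LC–MS/MS against standard curve. Duplicates, with selective inhibitor positive controls.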

Cytochrome P450 2B6 = Cytochrome P450 2B6 (Homo sapiens, UniProt P20813); experiment: Inhibition of CYP2B6 in human liver microsomes using bupropion as substrate assessed as reduction in substrate hydroxylation incubated for 5 mins in presence of beta-NADPH measured by LC-MS/MS analysis; format: ADME, Microsome; procedure, shortened: as §4
Cytochrome P450 2B6, sequence (P20813 whole entry): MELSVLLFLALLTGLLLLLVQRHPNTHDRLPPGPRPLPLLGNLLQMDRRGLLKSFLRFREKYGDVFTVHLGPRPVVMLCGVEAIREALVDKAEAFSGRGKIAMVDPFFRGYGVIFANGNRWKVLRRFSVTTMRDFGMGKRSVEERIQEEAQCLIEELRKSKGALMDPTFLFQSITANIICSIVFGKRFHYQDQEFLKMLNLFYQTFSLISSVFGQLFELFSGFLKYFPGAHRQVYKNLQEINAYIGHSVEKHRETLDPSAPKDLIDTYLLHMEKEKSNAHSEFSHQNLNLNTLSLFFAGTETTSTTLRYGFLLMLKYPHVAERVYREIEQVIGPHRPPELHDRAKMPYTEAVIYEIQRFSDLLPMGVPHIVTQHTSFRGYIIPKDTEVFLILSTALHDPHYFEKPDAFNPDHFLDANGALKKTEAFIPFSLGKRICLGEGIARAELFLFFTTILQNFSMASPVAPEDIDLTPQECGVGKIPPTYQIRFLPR

Cytochrome P450 2C8 = Cytochrome P450 2C8 (Homo sapiens, UniProt P10632); experiment: Inhibition of CYP2C8 in human liver microsomes using paclitaxel as substrate assessed as reduction in substrate hydroxylation incubated for 5 mins in presence of beta-NADPH measured by LC-MS/MS analysis; format: ADME, Microsome; procedure, shortened: as §4
Cytochrome P450 2C8, sequence (P10632 whole entry): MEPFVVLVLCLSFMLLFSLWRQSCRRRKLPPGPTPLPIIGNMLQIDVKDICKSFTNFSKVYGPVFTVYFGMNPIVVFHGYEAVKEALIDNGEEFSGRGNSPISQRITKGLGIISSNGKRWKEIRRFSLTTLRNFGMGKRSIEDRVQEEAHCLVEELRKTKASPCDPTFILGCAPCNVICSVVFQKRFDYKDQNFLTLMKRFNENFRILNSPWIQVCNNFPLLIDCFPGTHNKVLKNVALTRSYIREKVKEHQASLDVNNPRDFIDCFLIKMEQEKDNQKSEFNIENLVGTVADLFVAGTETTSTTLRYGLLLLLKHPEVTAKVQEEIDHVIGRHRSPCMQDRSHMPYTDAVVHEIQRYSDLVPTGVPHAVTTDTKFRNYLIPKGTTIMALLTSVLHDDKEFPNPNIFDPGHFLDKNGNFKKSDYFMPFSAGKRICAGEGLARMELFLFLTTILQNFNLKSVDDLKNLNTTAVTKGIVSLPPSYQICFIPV

Cytochrome P450 2C19 = Cytochrome P450 2C19 (Homo sapiens, UniProt P33261); experiment: Inhibition of CYP2C19 in human liver microsomes using (S)-mephenytoin as substrate assessed as reduction in substrate hydroxylation incubated for 5 mins in presence of beta-NADPH measured by LC-MS/MS analysis; format: ADME, Microsome; procedure, shortened: as §4
Cytochrome P450 2C19, sequence (P33261 whole entry): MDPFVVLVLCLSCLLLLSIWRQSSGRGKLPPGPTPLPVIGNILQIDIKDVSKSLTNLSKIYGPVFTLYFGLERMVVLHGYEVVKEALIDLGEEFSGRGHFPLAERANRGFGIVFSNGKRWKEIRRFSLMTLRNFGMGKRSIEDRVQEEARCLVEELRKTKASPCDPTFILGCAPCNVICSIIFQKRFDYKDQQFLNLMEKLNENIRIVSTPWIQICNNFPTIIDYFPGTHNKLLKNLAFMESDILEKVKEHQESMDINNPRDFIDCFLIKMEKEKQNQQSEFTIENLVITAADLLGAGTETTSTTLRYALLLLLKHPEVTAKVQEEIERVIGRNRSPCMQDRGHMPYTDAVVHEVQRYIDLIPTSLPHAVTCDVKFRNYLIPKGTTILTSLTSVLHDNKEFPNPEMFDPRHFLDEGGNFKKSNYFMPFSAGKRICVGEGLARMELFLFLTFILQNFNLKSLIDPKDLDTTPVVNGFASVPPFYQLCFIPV

Cytochrome P450 1A2 [11] = target: T1, Cytochrome P450 1A2; experiment: Inhibition of CYP1A2 in human liver microsomes using as phenacetin substrate assessed as reduction in O-deethylation of phenacetin incubated for 30 mins in presence of beta-NADPH by LC-MS/MS analysis; format: ADME, Microsome; procedure, shortened: as §4
Cytochrome P450 3A4 = Cytochrome P450 3A4 (Homo sapiens, UniProt P08684); experiment: Inhibition of CYP3A4 in human liver microsomes using testosterone as substrate assessed as reduction in substrate hydroxylation incubated for 30 mins in presence of beta-NADPH measured by LC-MS/MS analysis; format: ADME, Microsome; procedure, shortened: as §4
Cytochrome P450 3A4, sequence (P08684 whole entry): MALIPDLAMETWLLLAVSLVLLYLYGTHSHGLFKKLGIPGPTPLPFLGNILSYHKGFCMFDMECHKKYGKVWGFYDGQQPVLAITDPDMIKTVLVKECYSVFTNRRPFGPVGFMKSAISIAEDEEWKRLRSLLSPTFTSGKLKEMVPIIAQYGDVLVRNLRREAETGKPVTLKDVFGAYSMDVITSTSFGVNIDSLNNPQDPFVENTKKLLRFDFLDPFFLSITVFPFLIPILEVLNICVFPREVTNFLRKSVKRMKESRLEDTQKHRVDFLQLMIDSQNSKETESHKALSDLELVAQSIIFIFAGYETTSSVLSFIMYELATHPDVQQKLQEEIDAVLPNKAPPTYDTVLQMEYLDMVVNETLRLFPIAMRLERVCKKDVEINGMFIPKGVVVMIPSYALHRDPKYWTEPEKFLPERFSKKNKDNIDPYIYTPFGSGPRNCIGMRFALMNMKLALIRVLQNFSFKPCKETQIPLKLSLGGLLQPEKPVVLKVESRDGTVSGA

SMILES | IC50 (SU-DHL-1) [µM] | IC50 (NAMALVA) [µM] | IC50 [1] [µM] | IC50 (MCF7 [2]) [µM] | IC50 (MCF7 [3]) [µM] | IC50 (IGROV-1) [µM] | IC50 (Daudi) [µM] | IC50 (CEM-VLB) [µM] | IC50 (HCT-116) [µM] | IC50 (HCT-15) [µM] | IC50 at 4 h [4] [µM] | IC50 (786-0) [µM] | IC50 (OVCAR-3) [µM] | IC50 (BXPC-3) [µM] | IC50 (DU-145) [µM] | IC50 (A-431) [µM] | other results
NCCCC[C@H](NC(=O)[C@H](Cc1c[nH]c2ccccc12)NC(=O)[C@H](Cc1c[nH]c2ccccc12)NC(=O)[C@H](CCCCN)NC(=O)[C@H](CCCCN)NC(=O)[C@H](Cc1c[nH]c2ccccc12)NC(=O)C(Cc1ccc(-c2ccccc2)cc1)NC(=O)[C@H](CCCCN)NC(=O)[C@@H](N)CCCCN)C(N)=O (stereo partly specified) (H-KK[ξBip]WKKWWK-NH2) | 4.6 | 8.5 | 17.7 | 6.8 | 8.4 | 13.4 | 6.6 | 5.7 | 7.6 | 13.9 | 37.9 | 16.8 | 14.3 | 8.9 | 8.8 | 7.2 | –
N=C(N)NCCC[C@H](NC(=O)[C@H](Cc1c[nH]c2ccccc12)NC(=O)[C@H](Cc1c[nH]c2ccccc12)NC(=O)[C@H](CCCNC(=N)N)NC(=O)[C@H](CCCNC(=N)N)NC(=O)C(NC(=O)[C@H](Cc1c[nH]c2ccccc12)NC(=O)[C@H](CCCNC(=N)N)NC(=O)[C@@H](N)CCCNC(=N)N)C(c1ccccc1)c1ccccc1)C(N)=O (stereo partly specified) (H-RRW[ξDip]RRWWR-NH2) | 5 | 5.3 | 11.3 | 5.5 | 6.6 | 11.1 | 4.7 | 3.6 | 4.8 | 7.5 | 19.4 | 7.5 | 8.4 | 6.2 | 6.8 | 5.5 | –
NCCCC[C@H](NC(=O)[C@H](Cc1c[nH]c2ccccc12)NC(=O)[C@H](Cc1c[nH]c2ccccc12)NC(=O)[C@H](CCCCN)NC(=O)[C@H](CCCCN)NC(=O)[C@H](Cc1c[nH]c2ccccc12)NC(=O)[C@H](Cc1ccc(-c2ccccc2)cc1)NC(=O)[C@H](CCCCN)NC(=O)[C@@H](N)CCCCN)C(N)=O (H-KK[Bip]WKKWWK-NH2) | 5.6 | 6.5 | 11.3 | 4.6 | 4.9 | 14.3 | 7.9 | 4 | 8.6 | 10 | 33 | 13.8 | 14.1 | 8.2 | 8.2 | 7.1 | –
NCCCC[C@H](NC(=O)[C@H](Cc1c[nH]c2ccccc12)NC(=O)[C@H](CCCCN)NC(=O)[C@H](CCCCN)NC(=O)C(NC(=O)[C@H](Cc1c[nH]c2ccccc12)NC(=O)[C@H](CCCCN)NC(=O)[C@H](CCCCN)NC(=O)[C@@H](N)Cc1c[nH]c2ccccc12)C(c1ccccc1)c1ccccc1)C(N)=O (stereo partly specified) (H-WKKW[ξDip]KKWK-NH2) | 7.3 | 7.1 | 21 | 8.9 | 11 | 19.6 | 8.1 | 5.3 | 10.3 | 12 | 55.5 | 19.2 | 13.9 | 17.9 | 12.4 | 11.7 | –
NCCCC[C@H](NC(=O)C(NC(=O)[C@H](Cc1c[nH]c2ccccc12)NC(=O)[C@H](CCCCN)NC(=O)[C@H](CCCCN)NC(=O)[C@H](Cc1c[nH]c2ccccc12)NC(=O)[C@H](Cc1c[nH]c2ccccc12)NC(=O)[C@H](CCCCN)NC(=O)[C@@H](N)CCCCN)C(c1ccccc1)c1ccccc1)C(N)=O (stereo partly specified) (H-KKWWKKW[ξDip]K-NH2) | 2.3 | 3.6 | 11 | 2.2 | 2.5 | 6.4 | 4 | 2.4 | 3.4 | 3.8 | 16.3 | 5.8 | 5.2 | 3.7 | 3.9 | 3.2 | hepatocyte CLint at 1 µM [5]: 22 µL/min/1e6 cells; half-life at 1 µM [6]: 1.07 h; half-life at 1 µM [7]: 1.18 h; Drug uptake [8]: 44%; Drug uptake [9]: 76%; IC50 (Cytochrome P450 1A2 [10]): 37.9 µM; IC50 (Cytochrome P450 2B6): 27.7 µM; IC50 (Cytochrome P450 2C8): 10.2 µM; IC50 (Cytochrome P450 2C19): 23.3 µM; IC50 (Cytochrome P450 1A2 [11]): > 100 µM; IC50 (Cytochrome P450 3A4): 12.1 µM

From ChEMBL document CHEMBL5257020, “Discovery of a 9-mer Cationic Peptide (LTX-315) as a Potential First in Class Oncolytic Peptide” (J Med Chem, 2016)
